Results from ChEMBL document CHEMBL1135780, “6-Chloro-3-alkylamino-4H-thieno[3,2-e]-1,2,4-thiadiazine 1,1-dioxide derivatives potently and selectively activate ATP sensitive potassium channels of pancreatic beta-cells” (J Med Chem, 2002).

Experiments:
[1] = Oral bioavailability in rat (Sprague-Dawley); format: ADME, organism-based; settings: Sprague-Dawley, in vivo
Outline: (§1)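 Cassette dosing, two compounds per cassette, in Sprague–Dawley rats of about 180 g, n = 2. iv doses 0.5 or 0.89 mg/kg; oral doses 1.89 or 2.0 mg/kg. Vehicle 0.1 M potassium phosphate pH 8.0, or PEG 300 based. Heart-puncture sampling, one rat per point. Plasma levels by LC/MS/MS; noncompartmental analysis.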

[2] = Acid dissociation constant was determined; format: ADME
Outline: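 Potentiometric titration from pH 2 to 10.5 in 80% MeOH cosolvent. Three titrations on the same sample, with 0.15 M KCl added before the second. psKa values extrapolated to 0% cosolvent by Yasuda–Shedlovsky.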

[3] = Half life after oral administration to Sprague-Dawley rats; format: ADME, organism-based; settings: rat, in vivo; outline: as §1
[4] = tested on: Beta-TC6; test: Percentage insulin release in vitro in beta-TC6 cells; format: functional; settings: Mus musculus
Outline: (§2)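 βTC6 cells, 5 × 10⁴/well, grown 3 days in DMEM + 10% FCS, 11 mM glucose, 20 mM Hepes. Washed twice in NN buffer with 0.1% BSA, preincubated 60 min, then 3 h with 22 mM glucose, 0.1 mM IBMX and serial compound dilutions. Insulin in supernatant measured by in-house ELISA (guinea pig anti-insulin, rat insulin standard). Reference compound as positive control.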

[5] = tested on: Beta-TC6; test: Ability to inhibit the release of insulin from the mouse beta-TC6 cell line; format: functional, cell-based; outline: as §2
[6] = Changes in potassium fluxes assessed in the glucose responsive insulin-producing murine cell line beta-TC3; format: functional, cell-based, Mus musculus
Outline: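 βTC3 membrane potential read as DiBAC4(3) fluorescence at 0.01, 0.1, 1, 10 and 100 µM, four wells each. Signal normalized to each well's initial value and expressed as fractional fluorescence change over 45 min incubation. EC50 from four-parameter nonlinear fit; mean ± SEM of at least three independent experiments.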

[7] = species on record: Rattus norvegicus; test: Maximum change in MAP in rat; format: functional
Outline: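 Anaesthetized male Sprague–Dawley rats given 3 mg/kg iv bolus (0.3 mg/kg for one compound) in 0.15% NaOH/saline via jugular cannula. Maximal percent change in mean arterial pressure over 5 min after dosing; mean ± SEM, 2–4 animals.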

[8] = species on record: Rattus norvegicus; test: Ability to relax phenylephrine-contracted rat aorta rings; format: functional
[9] = species on record: Rattus norvegicus; test: Inhibition of glucose-stimulated insulin release from Wistar rat islets; format: functional
Outline: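 Isolated rat islets held overnight in RPMI, 10% FCS, 11 mM glucose, then 10 islets/well overnight in DMEM, 10% FCS, 3 mM glucose. Run like the βTC6 assay (60 min NN buffer preincubation, 3 h with 22 mM glucose and serial dilutions) without IBMX. Insulin by in-house ELISA.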

[10] = species on record: Rattus norvegicus; test: Reduction in plasma insulin in 30 min post-injection in rat; format: functional; parameters: concentration or dose not given beside the values
Outline: (§3)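 Postprandial male Sprague–Dawley rats, 280–320 g, under Hypnorm/Dormicum at 37 °C. 3 mg/kg iv bolus over 20 s via jugular cannula (0.3 mg/kg for one compound), dissolved in 0.15% NaOH and saline. Blood taken every 5–10 min from 15 min pre- to 30 min postinjection. Plasma insulin by ELISA, as % reduction from pre-dose level. 2–4 animals.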

[11] = species on record: Rattus norvegicus; test: Maximum reduction in plasma insulin in rat; format: functional; outline: as §3
[12] = molecular target: T1, Sulfonylurea receptor 1, Kir6.2 (Homo sapiens, UniProt Q09428+Q14654); test: Inhibition of [3H]glibenclamide binding to HEK293 cells co-expressing human Sulfonylurea receptor SUR1 and Inward rectifier K+ channel Kir6.2 without ATP; format: cell-based
Outline: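 Membranes from HEK293 cells stably expressing human SUR1/Kir6.2 (100 µg/mL protein) incubated 1 h at 37 °C with 1 nM [3H]glibenclamide in 30 mM HEPES pH 7.4, here without MgCl2 and ATP. Nonspecific binding with 10 µM glipizide. Rapid filtration, scintillation counting; IC50 by one- or two-site sigmoid nonlinear regression.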

[13] = molecular target: T1, Sulfonylurea receptor 1, Kir6.2; test: Inhibition of [3H]glibenclamide binding to HEK293 cells co-expressing human Sulfonylurea receptor SUR1 and Inward rectifier K+ channel Kir6.2 at high affinity state with 2 mM MgATP; format: cell-based
[14] = molecular target: T1, Sulfonylurea receptor 1, Kir6.2; test: Inhibition of [3H]glibenclamide binding to HEK293 cells co-expressing human Sulfonylurea receptor SUR1 and Inward rectifier K+ channel Kir6.2 at low affinity state with 2 mM MgATP; format: cell-based
[15] = tested on: βTC6 cells (Mus musculus); test: Inhibition of glucose-stimulated insulin release from βTC6 cells
[16] = tested on: Beta-TC6; test: Maximum inhibition of glucose stimulated insulin release from mouse beta-TC6 cells at 10 uM in vitro.; format: functional
[17] = species on record: Rattus norvegicus; test: Effective concentration require for relaxation of rat aorta rings; format: functional

T1 sequence (Q14654 whole entry): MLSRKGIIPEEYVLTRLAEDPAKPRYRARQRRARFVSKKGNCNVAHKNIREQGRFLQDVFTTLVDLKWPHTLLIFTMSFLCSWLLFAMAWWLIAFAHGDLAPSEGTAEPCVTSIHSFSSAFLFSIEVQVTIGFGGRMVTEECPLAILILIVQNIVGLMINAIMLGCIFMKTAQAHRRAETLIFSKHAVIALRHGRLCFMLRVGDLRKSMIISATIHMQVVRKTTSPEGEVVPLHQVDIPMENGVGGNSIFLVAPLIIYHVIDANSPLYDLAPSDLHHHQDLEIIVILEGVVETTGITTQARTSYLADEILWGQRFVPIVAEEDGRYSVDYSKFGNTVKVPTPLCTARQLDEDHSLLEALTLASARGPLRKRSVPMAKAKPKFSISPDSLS
T1 sequence (Q09428 whole entry): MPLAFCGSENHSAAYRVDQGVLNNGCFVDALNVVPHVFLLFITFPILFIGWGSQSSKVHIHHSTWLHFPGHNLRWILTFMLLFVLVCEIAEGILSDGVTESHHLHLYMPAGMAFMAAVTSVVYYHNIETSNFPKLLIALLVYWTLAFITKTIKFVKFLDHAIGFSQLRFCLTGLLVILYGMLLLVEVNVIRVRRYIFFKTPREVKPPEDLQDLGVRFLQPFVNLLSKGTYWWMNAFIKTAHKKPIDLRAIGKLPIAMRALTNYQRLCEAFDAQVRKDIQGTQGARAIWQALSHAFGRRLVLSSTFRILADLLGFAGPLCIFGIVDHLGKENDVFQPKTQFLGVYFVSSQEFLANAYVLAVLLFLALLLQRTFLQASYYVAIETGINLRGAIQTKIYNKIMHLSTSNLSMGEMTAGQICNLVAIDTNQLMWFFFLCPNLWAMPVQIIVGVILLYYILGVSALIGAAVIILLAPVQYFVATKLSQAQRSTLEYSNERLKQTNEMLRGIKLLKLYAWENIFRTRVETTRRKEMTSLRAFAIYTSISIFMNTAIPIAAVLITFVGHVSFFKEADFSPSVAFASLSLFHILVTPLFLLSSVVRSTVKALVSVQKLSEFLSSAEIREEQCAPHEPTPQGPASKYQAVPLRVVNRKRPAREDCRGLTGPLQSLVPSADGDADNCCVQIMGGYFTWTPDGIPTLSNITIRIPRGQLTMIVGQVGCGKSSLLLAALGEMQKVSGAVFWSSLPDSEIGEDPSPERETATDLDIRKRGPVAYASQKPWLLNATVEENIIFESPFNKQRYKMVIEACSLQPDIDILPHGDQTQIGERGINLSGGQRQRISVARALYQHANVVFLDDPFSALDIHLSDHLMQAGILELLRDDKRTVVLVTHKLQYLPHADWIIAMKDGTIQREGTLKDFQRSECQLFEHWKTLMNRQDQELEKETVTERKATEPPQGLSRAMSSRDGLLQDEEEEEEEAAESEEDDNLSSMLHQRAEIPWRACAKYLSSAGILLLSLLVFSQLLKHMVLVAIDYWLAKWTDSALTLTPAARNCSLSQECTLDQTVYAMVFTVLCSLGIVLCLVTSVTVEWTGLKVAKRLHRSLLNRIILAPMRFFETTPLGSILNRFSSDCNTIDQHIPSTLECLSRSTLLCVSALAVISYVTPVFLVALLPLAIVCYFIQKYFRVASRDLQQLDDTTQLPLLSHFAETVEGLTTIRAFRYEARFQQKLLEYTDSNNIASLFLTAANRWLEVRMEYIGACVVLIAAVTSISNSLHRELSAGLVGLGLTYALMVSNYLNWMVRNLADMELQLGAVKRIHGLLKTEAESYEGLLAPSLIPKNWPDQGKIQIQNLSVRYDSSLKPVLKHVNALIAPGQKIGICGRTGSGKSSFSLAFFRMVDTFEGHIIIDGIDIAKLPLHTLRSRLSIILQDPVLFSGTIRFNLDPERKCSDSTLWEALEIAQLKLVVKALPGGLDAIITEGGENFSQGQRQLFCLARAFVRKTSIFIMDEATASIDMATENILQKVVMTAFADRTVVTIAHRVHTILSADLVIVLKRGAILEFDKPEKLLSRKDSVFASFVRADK

Row | bioavailability [1] [%] | pKa [2] | half-life [3] [h] | IC50 [5] [µM] | EC50 [6] [µM] | EC50 [8] [µM] | IC50 [9] [µM] | IC50 [12] [µM] | IC50 [13] [µM] | IC50 [14] [µM] | EC50 [17] [µM] | Compound | Emax [4] [%] | Change [7] [%] | Reduction [10] [%] | Reduction [11] [%] | Emax [15] [%] | Emax at 10 µM [16] [%]
1 | 90 | 8.54 | 2.72 | 0.24 | 0.3 | 70 | 0.06 | 487 | 0.64 | 224 | – | CC[C@@H](C)NC1=NS(=O)(=O)c2sc(Cl)cc2N1 | 82 | -17 | 94 | 97 | 82 | –
2 | – | – | – | 21.2 | > 100 | 17.3 | – | – | – | – | 17.3 | CNC1=NS(=O)(=O)c2sc(Cl)cc2N1 | – | – | – | – | – | 35
